The values below come from paper PMC6333101 (ACS chemical biology, 2018).

The structures appear in SMILES notation. Like-named read-outs stand apart in the source and are kept apart here.

In data set [1] the target is LRRK2 (Homo sapiens, UniProt Q5S007). Briefly: LRRK2 kinase activity in vitro assay. It is filed as biochemical.
For data set [2], the system named is ERK5. Briefly: Cellular assay of ERK5. It is filed as cell-based, Human.
Data set [3] concerns the target ERK5 (Homo sapiens, UniProt Q13164). In words: ERK5 kinase activity in vitro assay. The format is biochemical. Conditions: for IC50: read-out: Enzymatic IC50 (ERK5), in vitro assay, average of 2 replicates ± SD.
Data set [4] deals with T1, BRD4 (BD1) (Homo sapiens, UniProt O60885). In words: BRD4-1 AlphaScreen binding assay. Background: In Alpha technology, singlet oxygen from a donor bead excites a nearby acceptor bead.
Data set [5] addresses T1, BRD4 (BD1). In words: BRD4-1 AlphaScreen binding assay. The source holds these as a separate data set.
For data set [6], the system named is 797 NUT-midline carcinoma cells. In words: 797 NMC cell viability assay. As to conditions: read-out: Viability IC50 (BRD4), Cell Titer Glo, 3 days, average of 3 replicates ± SD. The format is cell-based. The method in brief: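 797 NUT-midline carcinoma cells were seeded at 5,000 cells/well and exposed for 3 days to a range of test compound concentrations or DMSO. Relative cell number was read with Cell Titer Glo following the kit instructions. The methods state 6 replicates; the reported IC50 is the mean of 3 replicates ± SD.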
(In ATP-based viability assays light output follows the ATP content of the culture.)

A short description of data set [7]: Variable temperature 1H NMR, interconversion of conformers. The format is physicochemical.
Data set [8] relates to ERK5. In words: KinomeScan kinome profiling, ERK5. It is filed as binding. As to conditions: 1 μM, panel of 468 human kinases. The method in brief:
(§1)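 KinomeScan ScanMAX binding panel, single test compound concentration of 1 μM. A hit was defined as an Ambit score below 10%.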

The target of data set [9] is T2, DCAMKL2 (Homo sapiens, UniProt Q8N568).
T2 sequence (Q8N568 1-766): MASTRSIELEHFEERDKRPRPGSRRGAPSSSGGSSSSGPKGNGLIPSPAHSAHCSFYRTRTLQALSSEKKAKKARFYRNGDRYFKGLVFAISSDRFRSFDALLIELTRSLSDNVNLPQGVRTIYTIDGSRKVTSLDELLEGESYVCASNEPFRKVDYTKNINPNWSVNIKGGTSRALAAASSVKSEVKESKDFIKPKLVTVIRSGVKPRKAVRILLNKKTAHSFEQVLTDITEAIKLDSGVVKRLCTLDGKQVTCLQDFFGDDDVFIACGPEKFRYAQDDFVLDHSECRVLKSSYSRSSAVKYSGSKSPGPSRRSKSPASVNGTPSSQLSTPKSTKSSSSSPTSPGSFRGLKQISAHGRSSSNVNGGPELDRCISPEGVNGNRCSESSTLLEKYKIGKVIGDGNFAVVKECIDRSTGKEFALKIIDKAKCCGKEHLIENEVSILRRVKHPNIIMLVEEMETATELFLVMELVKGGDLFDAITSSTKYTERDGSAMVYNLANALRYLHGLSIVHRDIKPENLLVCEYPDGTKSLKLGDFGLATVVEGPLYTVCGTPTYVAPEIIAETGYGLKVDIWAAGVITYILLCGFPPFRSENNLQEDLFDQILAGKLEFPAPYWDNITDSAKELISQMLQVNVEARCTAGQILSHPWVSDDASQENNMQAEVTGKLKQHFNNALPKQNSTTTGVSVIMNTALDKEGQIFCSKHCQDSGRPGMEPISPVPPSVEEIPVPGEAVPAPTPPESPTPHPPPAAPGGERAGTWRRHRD
In words: KinomeScan kinome profiling, DCAMKL2. The format is binding. As to conditions: 1 μM, panel of 468 human kinases. An outline of the steps:
as §1

Data set [10] concerns DCAMKL2. Briefly: DCAMKL2 biochemical enzyme assay. As to conditions: in vitro biochemical enzyme assays.
For data set [11], the system named is panel of 32 bromodomains. In words: BROMOscan bromodomain profiling. Conditions: 10 μM. The format is binding.
Setting [12] is: read-out: Biochemical IC50 (BRD4, μM) a, AlphaScreen, Dana-Farber, average of 2 replicates ± SE.
[13] abbreviates: read-out: Biochemical IC50 (BRD4, μM) b, AlphaScreen, University of Oxford, average of 4 replicates ± SD.
Setting [14] is: read-out: Enzymatic IC50 (LRRK2), Adapta assay format, average of 2 replicates ± SD.
[15] abbreviates: Homo sapiens, HeLa, read-out: Cellular EC50 (ERK5, μM).

LRRK2, sequence (Q5S007 whole entry): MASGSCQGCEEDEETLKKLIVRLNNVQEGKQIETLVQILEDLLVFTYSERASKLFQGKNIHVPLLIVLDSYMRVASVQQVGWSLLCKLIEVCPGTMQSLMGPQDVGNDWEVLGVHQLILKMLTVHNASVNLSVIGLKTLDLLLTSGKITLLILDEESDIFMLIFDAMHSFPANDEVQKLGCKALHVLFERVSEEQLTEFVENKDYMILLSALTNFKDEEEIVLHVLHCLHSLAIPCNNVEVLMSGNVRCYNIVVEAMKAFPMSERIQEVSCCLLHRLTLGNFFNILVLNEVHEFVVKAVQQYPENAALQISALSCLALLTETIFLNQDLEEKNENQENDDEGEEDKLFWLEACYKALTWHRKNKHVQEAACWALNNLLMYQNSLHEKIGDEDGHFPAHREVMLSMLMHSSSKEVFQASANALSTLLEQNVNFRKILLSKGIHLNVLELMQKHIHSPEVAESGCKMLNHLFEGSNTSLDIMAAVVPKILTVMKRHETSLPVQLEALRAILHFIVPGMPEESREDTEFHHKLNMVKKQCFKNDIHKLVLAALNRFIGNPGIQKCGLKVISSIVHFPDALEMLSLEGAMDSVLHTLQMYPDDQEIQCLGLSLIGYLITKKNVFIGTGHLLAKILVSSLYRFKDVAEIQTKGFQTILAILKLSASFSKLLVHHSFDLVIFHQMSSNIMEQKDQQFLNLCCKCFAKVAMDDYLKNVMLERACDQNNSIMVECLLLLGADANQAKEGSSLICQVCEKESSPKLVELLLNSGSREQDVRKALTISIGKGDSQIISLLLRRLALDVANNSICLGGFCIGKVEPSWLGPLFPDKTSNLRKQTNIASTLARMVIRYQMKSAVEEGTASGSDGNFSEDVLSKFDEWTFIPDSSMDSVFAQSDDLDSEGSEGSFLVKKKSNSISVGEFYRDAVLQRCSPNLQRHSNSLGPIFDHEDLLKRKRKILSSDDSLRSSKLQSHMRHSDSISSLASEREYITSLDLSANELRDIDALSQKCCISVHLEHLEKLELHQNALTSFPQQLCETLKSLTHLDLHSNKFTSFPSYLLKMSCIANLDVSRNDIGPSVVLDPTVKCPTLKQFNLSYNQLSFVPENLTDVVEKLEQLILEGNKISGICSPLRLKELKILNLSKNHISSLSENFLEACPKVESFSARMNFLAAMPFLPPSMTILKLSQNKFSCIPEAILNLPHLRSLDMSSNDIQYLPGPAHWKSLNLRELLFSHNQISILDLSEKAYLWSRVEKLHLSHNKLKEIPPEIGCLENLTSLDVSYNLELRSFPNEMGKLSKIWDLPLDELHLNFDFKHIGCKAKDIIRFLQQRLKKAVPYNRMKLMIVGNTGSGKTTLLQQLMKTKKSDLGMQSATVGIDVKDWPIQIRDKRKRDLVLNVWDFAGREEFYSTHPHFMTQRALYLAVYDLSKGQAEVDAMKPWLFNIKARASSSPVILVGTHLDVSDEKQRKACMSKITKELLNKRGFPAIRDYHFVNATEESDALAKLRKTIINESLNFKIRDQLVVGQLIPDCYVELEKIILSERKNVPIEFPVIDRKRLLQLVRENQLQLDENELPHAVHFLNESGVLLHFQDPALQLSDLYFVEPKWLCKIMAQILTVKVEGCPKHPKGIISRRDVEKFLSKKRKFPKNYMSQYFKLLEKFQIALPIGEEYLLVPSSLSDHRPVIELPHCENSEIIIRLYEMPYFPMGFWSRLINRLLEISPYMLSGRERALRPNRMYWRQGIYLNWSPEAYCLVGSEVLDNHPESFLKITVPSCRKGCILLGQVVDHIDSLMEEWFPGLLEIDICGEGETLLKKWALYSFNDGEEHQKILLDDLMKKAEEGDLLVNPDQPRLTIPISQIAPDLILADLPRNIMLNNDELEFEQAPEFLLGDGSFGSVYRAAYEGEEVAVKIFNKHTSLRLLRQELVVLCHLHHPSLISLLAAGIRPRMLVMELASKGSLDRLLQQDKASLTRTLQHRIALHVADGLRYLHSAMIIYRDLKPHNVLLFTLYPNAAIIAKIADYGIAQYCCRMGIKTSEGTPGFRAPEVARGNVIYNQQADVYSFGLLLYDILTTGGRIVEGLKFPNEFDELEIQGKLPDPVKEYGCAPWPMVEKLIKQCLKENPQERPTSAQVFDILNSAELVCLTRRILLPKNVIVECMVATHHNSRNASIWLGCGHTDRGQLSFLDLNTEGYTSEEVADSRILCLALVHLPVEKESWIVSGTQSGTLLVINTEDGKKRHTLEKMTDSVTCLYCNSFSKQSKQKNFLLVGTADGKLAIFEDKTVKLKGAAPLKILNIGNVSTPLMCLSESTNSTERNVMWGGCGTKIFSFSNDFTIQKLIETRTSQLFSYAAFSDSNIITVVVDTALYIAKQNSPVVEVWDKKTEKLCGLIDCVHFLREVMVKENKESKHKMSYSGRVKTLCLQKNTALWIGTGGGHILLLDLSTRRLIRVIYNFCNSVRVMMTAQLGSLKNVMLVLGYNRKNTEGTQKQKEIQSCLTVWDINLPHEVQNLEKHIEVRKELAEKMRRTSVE
ERK5 (Homo sapiens, UniProt Q13164), sequence (Q13164 whole entry): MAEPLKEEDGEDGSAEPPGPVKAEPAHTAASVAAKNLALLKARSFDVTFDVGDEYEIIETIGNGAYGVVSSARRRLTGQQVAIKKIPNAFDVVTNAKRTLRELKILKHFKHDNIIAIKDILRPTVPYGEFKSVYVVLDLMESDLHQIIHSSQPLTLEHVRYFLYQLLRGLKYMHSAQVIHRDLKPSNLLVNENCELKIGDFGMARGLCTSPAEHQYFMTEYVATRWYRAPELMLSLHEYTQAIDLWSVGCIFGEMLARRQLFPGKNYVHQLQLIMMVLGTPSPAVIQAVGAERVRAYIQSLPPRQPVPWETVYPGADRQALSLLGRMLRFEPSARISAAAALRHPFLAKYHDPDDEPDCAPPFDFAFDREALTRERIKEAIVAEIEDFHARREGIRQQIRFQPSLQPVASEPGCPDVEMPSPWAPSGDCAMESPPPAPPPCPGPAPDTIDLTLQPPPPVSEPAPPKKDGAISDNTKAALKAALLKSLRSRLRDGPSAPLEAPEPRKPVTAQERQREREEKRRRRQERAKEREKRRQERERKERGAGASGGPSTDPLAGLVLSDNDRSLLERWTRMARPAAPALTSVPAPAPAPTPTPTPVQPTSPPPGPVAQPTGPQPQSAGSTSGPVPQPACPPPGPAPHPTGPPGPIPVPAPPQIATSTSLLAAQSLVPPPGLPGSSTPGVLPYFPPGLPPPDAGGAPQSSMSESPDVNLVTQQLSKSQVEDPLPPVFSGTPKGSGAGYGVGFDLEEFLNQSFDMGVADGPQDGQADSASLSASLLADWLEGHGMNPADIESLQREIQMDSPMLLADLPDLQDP

Broadly, the IC50 is the point on the concentration scale where inhibition reaches its midpoint. As to `CCOc1cc(C(=O)N2CCC(N3CCN(C)CC3)CC2)ccc1Nc1ncc2c(n1)N(S(C)(=O)=O)c1ccccc1C(=O)N2C` [AX15836, reference compound], in data set [1], the IC50 was determined as 0.942 ± 0.569 µM.
Usually EC50 stands for the concentration that produces a half-maximal response. As to `CCC(C)N1c2ccccc2C(=O)N(C)c2cnc(Nc3ccc(C(=O)N4CCC(N5CCN(C)CC5)CC4)cc3OC)nc21` (stereo not drawn) [JWG-071], in data set [2] (read-out: Cellular EC50 (ERK5), EGF-stimulated autophosphorylation of ERK5 in Hela cells, average of 2 replicates ± SD), the EC50 came to 0.02 ± 0.003 µM. Further, the “improved ERK5 activity compared to XMD17–109 (ERK5-IN-1)” value in data set [3] is 2 fold. Moreover, the IC50 in data set [3] was 0.088 ± 0.005 µM; in data set [4] (setting [12]), 5.42 ± 0.18 µM; in [5] (setting [13]), 6.31 ± 1.93 µM; in data set [6], over 10 µM; in data set [1] (setting [14]), 0.109 ± 0.014 µM. Besides, in [7] (calculated energy barrier of interconversion), the “Calc ΔErac” value is 66.5 kJ/mol. Further, the “Tco (coalescence temperature)” value in data set [7] (variable temperature 1H NMR in DMSO-d6) came to 60 °C. In addition, in [8], the “Ambit score (ERK5)” value was “less than 10%”. The “Ambit score (DCAMKL2)” value in data set [9] is recorded as “less than 10%”. The “selectivity for ERK5 relative to LRRK2” value in [1] (in vitro biochemical enzyme assays) is listed as 1.2 folds. In addition, in [10], the “selectivity for ERK5 relative to DCAMKL2” value worked out at 2.5 folds.
With `CC(C)Oc1cc(C(=O)N2CCC(N3CCN(C)CC3)CC2)ccc1Nc1ccc2c(n1)N(C1CCCC1)c1ccccc1C(=O)N2C` [JWG-115], the IC50 in [3] was over 10 µM; in [4] (read-out: BRD4 IC50, value as stated in text), 1 µM; in [4] (setting [12]) it was 1.08 ± 0.05 µM; in data set [5] (setting [13]), 1.1 ± 0.05 µM; in data set [1] (setting [14]), over 3.3 µM. Moreover, in data set [4] (pyridine vs pyrimidine core), the “decrease of activity against BRD4 compared to the pyrimidine analogs XMD11–50 and JWG-047” value was 4–8 fold. In data set [11], the “BROMOscan binding among BET family” value is given as “strong binding”. For the same compound, the “BROMOscan binding outside BET family” value in [11] was “no binding”.
Regarding `COc1cc(C(=O)N2CCC(N3CCN(C)CC3)CC2)ccc1Nc1ncc2c(n1)N(C)c1ccccc1C(=O)N2C` [XMD11–50 (LRRK2-IN-1)], in [2] (setting [15]), the EC50 stood at […]. Further, in data set [1], 0.0034 ± 0.0017 µM corresponded to half-maximal inhibition (IC50).
Take `CCOc1cc(C(=O)N2CCC(N3CCN(C)CC3)CC2)ccc1Nc1ncc2c(n1)N(C1CCCC1)c1ccccc1C(=O)N2C` [XMD17–109 (ERK5-IN-1), reference compound]: the EC50 in data set [2] (setting [15]) came out at […]. Besides, the IC50 was 0.217 ± 0.008 µM in data set [4] and 0.68 ± 0.03 µM in [5].
